The test system of assay [1] is Mus musculus. Nature of the assay: Antiinflammatory activity in FVB mouse peritonitis model assessed as reduction in zymosan-induced polymorphonuclear leukocyte infiltration at 1 ng, iv after 4 hrs. Type of assay: functional, organism-based. Summed up:
(§1)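 Male FVB mice, 6–8 weeks, isoflurane-anesthetized; compounds as carboxymethyl esters given iv by tail vein in 100 μl saline (0.05–50 μgkg–1 range), then zymosan A 1 mg/ml ip. Peritoneal lavage at 4 h; cells counted after trypan blue, differentials by Wright-Giemsa cytospin; reduction versus saline vehicle plus zymosan; mean ± S.E., n = 3.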

For assay [2], the system named is Mus musculus. Nature of the assay: Antiinflammatory activity in FVB mouse peritonitis model assessed as reduction in zymosan-induced total leukocyte infiltration at 10 ng, iv after 4 hrs. Type of assay: functional. Further details: scale not given: the % may be the effect or the level left. Summed up:
as §1

For assay [3], the system named is Mus musculus. Nature of the assay: Antiinflammatory activity in FVB mouse peritonitis model assessed as reduction in zymosan-induced polymorphonuclear leukocyte infiltration at 100 ng, iv after 4 hrs. Type of assay: functional. More on the design: scale not given: the % may be the effect or the level left. Summed up:
as §1

Assay [4] concerns Mus musculus. Nature of the assay: Antiinflammatory activity in iv dosed FVB mouse peritonitis model assessed as reduction in zymosan-induced polymorphonuclear leukocyte infiltration at after 4 hrs. Type of assay: functional, organism-based.
Assay [5] can be described thus: Antiinflammatory activity in human polymorphonuclear leukocytes assessed as inhibition of n-formylmethionylleucylphenylalanine-stimulated transendothelial migration after 15 mins. To be noted: 0.25 h.
Assay [6] is described as follows: Antiinflammatory activity in human polymorphonuclear leukocytes assessed as inhibition of n-formylmethionylleucylphenylalanine-stimulated transendothelial migration at 10 nM after 15 mins. Type of assay: functional. Further details: scale not given: the % may be the effect or the level left. Summed up: (§2)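 Human PMNs from venous blood (Histopaque 1077/1119 double gradient, NH4Cl lysis, >90% pure) in HBSS pH 7.4, preincubated 15 min at room temperature with 0–1000 nm compound; 10^6 cells added atop HMEC-1 monolayers on Transwell inserts; 100 nm fMLP lower chamber; migration 30 min, 37 °C, quantified by MPO; expressed as % reduction versus untreated PMNs.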

The nature of assay [7]: Antiinflammatory activity in human polymorphonuclear leukocytes assessed as inhibition of n-formylmethionylleucylphenylalanine-stimulated transendothelial migration at 1 uM after 15 mins. In kind it is functional. More on the design: scale not given: the % may be the effect or the level left. The gist of the method:
as §2

Assay [8] concerns Mus musculus. Briefly: Antiinflammatory activity in FVB mouse peritonitis model assessed as reduction in zymosan-induced polymorphonuclear leukocytes infiltration at 10 ng, iv after 4 hrs. Further details: scale not given: the % may be the effect or the level left. In kind it is functional. The gist of the method:
as §1

Structures are written as SMILES. Calls of active or inactive are those of the source. The rule behind the calls is not given here.

For orientation: EC50 means the midpoint of the concentration-response curve. With `CC/C=C\C[C@H](O)/C=C/C=C\C=C\C=C\[C@@H](O)[C@@H](O)C/C=C\CCC(=O)O`, the result in assay [1] was Active. Besides, the Activity in assay [2] is 8%; in assay [3] it was 35%; in assay [4], “Dose-dependent effect”; in assay [6], 50%. Besides, the EC50 in assay [5] came out at 30 nM.
For `CC/C=C\C[C@@H](O)/C=C/C=C\C=C\C=C\[C@@H](O)[C@@H](O)C/C=C\CCC(=O)O`, the outcome in assay [1] was Active. Further, the Activity is 23% in assay [2]; 65% in assay [7]; 35% in assay [3]; “Dose-dependent effect” in assay [4]; 50% in assay [6]. Further, the EC50 in assay [5] turned out to be 30 nM.
As for `CC/C=C\C[C@@H](O)/C=C/C=C\C=C\C=C\C(=O)[C@@H](O)C/C=C\CCC(=O)O`, the Activity in assay [8] was determined as 41%.
Same read-out and setting: then `CC/C=C\CC(=O)/C=C/C=C\C=C\C=C\[C@@H](O)[C@@H](O)C/C=C\CCC(=O)O`, with “inactive”.

Source of the values: ChEMBL document CHEMBL1156438, “Resolvin D1 and its aspirin-triggered 17R epimer. Stereochemical assignments, anti-inflammatory properties, and enzymatic inactivation” (J Biol Chem, 2007).
